ChEMBL document CHEMBL3259728, “Design, synthesis and biological evaluation of some novel substituted quinazolines as antitumor agents” (2014)

Assays:
Type in all cases: functional
[1] = system: MOLT-4; experiment: Cytotoxicity against human MOLT4 cells after 48 hrs by SRB assay; settings: MOLT-4, 48 h
Method in brief: (§1)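 NCI 60-cell-line panel of human tumour lines from nine cancer types. Continuous 48 h exposure at five 10-fold dilutions from 10^-4 to 10^-8 M, with 5-FU as positive control. SRB protein stain read spectrophotometrically at time zero, untreated control and each concentration. GI50, TGI and LC50 were derived from the [(Ti−Tz)/(C−Tz)]×100 growth relations, and out-of-range values are given as > or < the tested limits.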

[2] = system: U-251; experiment: Growth inhibition of human U251 cells assessed as cell growth at 10^-4 M after 48 hrs by SRB assay; settings: U-251, 48 h, read-out: Activity
[3] = system: SK-MEL-5; experiment: Growth inhibition of human SK-MEL-5 cells assessed as cell growth at 10^-5 M after 48 hrs by SRB assay; settings: SK-MEL-5, 48 h, read-out: Activity
[4] = Growth inhibition of human RXF393 cells assessed as cell growth at 10^-4 M after 48 hrs by SRB assay; settings: RXF 393, 48 h, read-out: Activity
[5] = system: KM12; experiment: Growth inhibition of human KM12 cells assessed as cell growth at 10^-5 M after 48 hrs by SRB assay; settings: KM12, 48 h, read-out: Activity
[6] = system: SN12C; experiment: Cytotoxicity against human SN12C cells after 48 hrs by SRB assay; method in brief: as §1
[7] = system: T47D; experiment: Growth inhibition of human T47D cells assessed as cell growth at 10^-8 M after 48 hrs by SRB assay; settings: read-out: Activity
[8] = Cytotoxicity against human EKVX cells after 48 hrs by SRB assay; method in brief: as §1
[9] = Growth inhibition of human HCT15 cells assessed as cell growth at 10^-7 M after 48 hrs by SRB assay; settings: HCT-15, 48 h, read-out: Activity
[10] = system: NCI-H460; experiment: Growth inhibition of human NCI-H460 cells assessed as cell growth at 10^-8 M after 48 hrs by SRB assay; settings: NCI-H460, 48 h, read-out: Activity
[11] = Growth inhibition of human MOLT4 cells assessed as cell growth at 10^-5 M after 48 hrs by SRB assay; settings: MOLT-4, 48 h, read-out: Activity
[12] = system: HOP-62; experiment: Growth inhibition of human HOP62 cells assessed as cell growth at 10^-7 M after 48 hrs by SRB assay; settings: HOP-62, 48 h, read-out: Activity
[13] = Growth inhibition of human UO31 cells assessed as cell growth at 10^-8 M after 48 hrs by SRB assay; settings: UO-31, 48 h, read-out: Activity
[14] = system: NCI-H322M; experiment: Growth inhibition of human NCI-H322M cells assessed as cell growth at 10^-7 M after 48 hrs by SRB assay; settings: read-out: Activity
[15] = Growth inhibition of human LOXIMVI cells assessed as cell growth at 10^-8 M after 48 hrs by SRB assay; settings: LOX IMVI, read-out: Activity
[16] = Growth inhibition of human UACC62 cells assessed as cell growth at 10^-6 M after 48 hrs by SRB assay; settings: UACC-62, 48 h, read-out: Activity
[17] = Growth inhibition of human UO31 cells assessed as cell growth at 10^-4 M after 48 hrs by SRB assay; settings: UO-31, 48 h, read-out: Activity
[18] = Growth inhibition of human OVCAR3 cells assessed as cell growth at 10^-8 M after 48 hrs by SRB assay; settings: OVCAR-3, 48 h, read-out: Activity
[19] = system: HCC 2998; experiment: Cytotoxicity against human HCC2998 cells after 48 hrs by SRB assay; settings: HCC 2998, 48 h; method in brief: as §1
[20] = Growth inhibition of human RXF393 cells assessed as cell growth at 10^-7 M after 48 hrs by SRB assay; settings: RXF 393, 48 h, read-out: Activity
[21] = system: HOP-62; experiment: Cytotoxicity against human HOP62 cells after 48 hrs by SRB assay; settings: HOP-62, 48 h; method in brief: as §1
[22] = system: COLO 205; experiment: Growth inhibition of human COLO205 cells assessed as cell growth at 10^-6 M after 48 hrs by SRB assay; settings: COLO 205, 48 h, read-out: Activity
Method in brief: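 Five-dose NCI panel protocol. Each dose (10^-4 to 10^-8 M, 10-fold steps) was given as 48 h continuous exposure, and protein was measured by SRB staining. Percentage growth at each level is [(Ti−Tz)/(C−Tz)]×100, where Tz is time-zero absorbance and C is untreated control.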

[23] = Growth inhibition of human RXF393 cells assessed as cell growth at 10^-6 M after 48 hrs by SRB assay; settings: RXF 393, 48 h, read-out: Activity
[24] = Growth inhibition of human OVCAR8 cells assessed as cell growth at 10^-4 M after 48 hrs by SRB assay; settings: OVCAR-8, 48 h, read-out: Activity
[25] = system: PC-3; experiment: Growth inhibition of human PC3 cells assessed as cell growth at 10^-6 M after 48 hrs by SRB assay; settings: PC-3, 48 h, read-out: Activity
[26] = system: NCI-H226; experiment: Growth inhibition of human NCI-H226 cells assessed as cell growth at 10^-8 M after 48 hrs by SRB assay; settings: NCI-H226, 48 h, read-out: Activity
[27] = system: SR; experiment: Growth inhibition of human SR cells assessed as cell growth at 10^-6 M after 48 hrs by SRB assay; settings: read-out: Activity
[28] = system: SNB-19; experiment: Growth inhibition of human SNB19 cells assessed as cell growth at 10^-7 M after 48 hrs by SRB assay; settings: SNB-19, 48 h, read-out: Activity
[29] = Growth inhibition of human OVCAR5 cells assessed as cell growth at 10^-5 M after 48 hrs by SRB assay; settings: OVCAR-5, 48 h, read-out: Activity
[30] = system: KM12; experiment: Cytotoxicity against human KM12 cells after 48 hrs by SRB assay; settings: KM12, 48 h; method in brief: as §1
[31] = read-out: LC50 (the source's name)
[32] = read-out: pLC50 (the source's name) (converted)

Cc1ccc(-c2nc3ccc(Cl)cc3c(=O)n2/N=C/c2ccccc2)cc1
GI50 ([1]; read-out: GI50): > 100 µM | CC50 [1, 31]: > 100 µM | TGI ([1]; read-out: TGI): > 100 µM | GI50 ([1]; read-out: pGI50 (converted)): > 100 µM | CC50 [1, 32]: > 100 µM | TGI ([1]; read-out: pTGI): > 100 µM | growth at 100 µM [2]: 7% | growth at 10 µM [3]: 57% | growth at 100 µM [4]: 19% | growth at 10 µM [5]: 74% | GI50 ([6]; read-out: GI50): 11.8 µM | CC50 [6, 31]: > 100 µM | TGI ([6]; read-out: TGI): > 100 µM | GI50 ([6]; read-out: pGI50 (converted)): 11.7 µM | CC50 [6, 32]: > 100 µM | TGI ([6]; read-out: pTGI): > 100 µM | growth at 0.01 µM [7]: 89% | GI50 ([8]; read-out: GI50): 4.15 µM | CC50 [8, 31]: > 100 µM | TGI ([8]; read-out: TGI): > 100 µM | GI50 ([8]; read-out: pGI50 (converted)): 4.17 µM | CC50 [8, 32]: > 100 µM | TGI ([8]; read-out: pTGI): > 100 µM | growth at 0.1 µM [9]: 92% | growth at 0.01 µM [10]: 100% | growth at 10 µM [11]: 88% | growth at 0.1 µM [12]: 89% | growth at 0.01 µM [13]: 77% | growth at 0.1 µM [14]: 76% | growth at 0.01 µM [15]: 98% | growth at 1 µM [16]: 80% | growth at 100 µM [17]: 39% | growth at 0.01 µM [18]: 100% | GI50 ([19]; read-out: GI50): > 100 µM | CC50 [19, 31]: > 100 µM | TGI ([19]; read-out: TGI): > 100 µM | GI50 ([19]; read-out: pGI50 (converted)): > 100 µM | CC50 [19, 32]: > 100 µM | TGI ([19]; read-out: pTGI): > 100 µM | growth at 0.1 µM [20]: 101% | GI50 ([21]; read-out: GI50): 1.98 µM | CC50 [21, 31]: 31.8 µM | TGI ([21]; read-out: TGI): 5.09 µM | GI50 ([21]; read-out: pGI50 (converted)): 2 µM | CC50 [21, 32]: 31.6 µM | TGI ([21]; read-out: pTGI (converted)): 5.13 µM | growth at 1 µM [22]: 119% | growth at 1 µM [23]: 90% | growth at 100 µM [24]: 27% | growth at 1 µM [25]: 86% | growth at 0.01 µM [26]: 91% | growth at 1 µM [27]: 52% | growth at 0.1 µM [28]: 93% | growth at 10 µM [29]: 74% | GI50 ([30]; read-out: GI50): > 100 µM | CC50 [30, 31]: > 100 µM | TGI ([30]; read-out: TGI): > 100 µM | GI50 ([30]; read-out: pGI50 (converted)): > 100 µM | CC50 [30, 32]: > 100 µM | TGI ([30]; read-out: pTGI): > 100 µM
